{"source": "ChEMBL document CHEMBL4000167", "about": "“Chlorotheolides A and B, Spiroketals Generated via Diels-Alder Reactions in the Endophytic Fungus Pestalotiopsis theae” (J Nat Prod, 2016)", "key": {"HeLa [1]": {"tested_on": "HeLa", "experiment": "Induction of autophagy in human HeLa cells assessed as effect on ratio of SQSTM1/p62 to actin at 15 uM after 2 hrs by immunoblot method relative to control", "type": "functional", "in_short": "(§1)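 Lysis used Triton X-100/glycerol buffer: 50 mM Tris-HCl pH 7.4, 4 mM EDTA, 2 mM EGTA, 1 mM DTT, 1% Triton X-100, 1% SDS and protease inhibitors. Lysates were run on SDS-PAGE, blotted to PVDF and detected by HRP secondaries with ECL. p62/actin ratio calculated.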"}, "HeLa [2]": {"tested_on": "HeLa", "experiment": "Antiproliferative activity against human HeLa cells at 20 ug/ml after 48 hrs by MTS assay", "type": "functional, cell-based", "in_short": "(§2)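 Cells seeded at (2−5) × 10^3 per well in 96-well plates and allowed to attach overnight. Medium was then replaced with medium containing test compound by serial dilution from 100 mM DMSO stocks, or 0.1% DMSO, with cisplatin as positive control. Incubation was 48 h at 37 °C in 5% CO2, then MTS was added for 90 min at 37 °C. Absorbance read at 490 nm; triplicate.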"}, "MCF7": {"tested_on": "MCF7", "experiment": "Antiproliferative activity against human MCF7 cells at 20 ug/ml after 48 hrs by MTS assay", "type": "functional, cell-based", "in_short": "as §2"}, "HeLa [3]": {"tested_on": "HeLa", "experiment": "Induction of autophagy in human HeLa cells assessed as effect on ratio of SQSTM1/p62 to actin at 10 uM after 2 hrs in presence of chloroquine by immunoblot method relative to control", "type": "functional", "in_short": "as §1"}, "HeLa [4]": {"tested_on": "HeLa", "experiment": "Induction of autophagy in human HeLa cells assessed as effect on ratio of SQSTM1/p62 to actin at 1 uM after 2 hrs by immunoblot method relative to control", "type": "functional", "in_short": "as §1"}, "HeLa [5]": {"tested_on": "HeLa", "experiment": "Induction of autophagy in human HeLa cells assessed as effect on ratio of LC3-2 to actin at 1 uM after 2 hrs by immunoblot method relative to control", "type": "functional", "in_short": "(§3)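 Lysis in Tris-HCl pH 7.4 buffer with EDTA, EGTA, DTT, 1% Triton X-100, 1% SDS and protease inhibitors. SDS-PAGE, PVDF transfer, HRP secondary antibodies, ECL detection. LC3-II band expressed as a ratio to actin.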"}, "HeLa [6]": {"tested_on": "HeLa", "experiment": "Induction of autophagy in human HeLa cells assessed as effect on ratio of LC3-2 to actin at 20 uM after 2 hrs in presence of chloroquine by immunoblot method relative to control", "type": "functional", "in_short": "as §3"}, "HeLa [7]": {"tested_on": "HeLa", "experiment": "Induction of autophagy in human HeLa cells assessed as effect on ratio of LC3-2 to actin at 20 uM after 2 hrs by immunoblot method relative to control", "type": "functional", "in_short": "as §3"}, "HeLa [8]": {"tested_on": "HeLa", "experiment": "Induction of autophagy in human HeLa cells assessed as increase in punctate LC3 accumulation at 10 uM after 2 hrs in presence of chloroquine by immunofluorescence method", "type": "functional, cell-based", "in_short": "(§4)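 They were fixed in 4% paraformaldehyde and permeabilized in Ca/Mg-free PBS with 0.1% Triton X-100 and 0.5% BSA. Staining used anti-LC3 and Alexa Fluor secondaries, with DAPI mounting. LC3 puncta were counted by fluorescence microscopy.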"}, "HeLa [9]": {"tested_on": "HeLa", "experiment": "Induction of autophagy in human HeLa cells assessed as effect on ratio of LC3-2 to actin at 10 uM after 2 hrs by immunoblot method relative to control", "type": "functional", "in_short": "as §3"}, "HeLa [10]": {"tested_on": "HeLa", "experiment": "Induction of autophagy in human HeLa cells assessed as effect on ratio of SQSTM1/p62 to actin at 20 uM after 2 hrs in presence of chloroquine by immunoblot method relative to control", "type": "functional", "in_short": "as §1"}, "HeLa [11]": {"tested_on": "HeLa", "experiment": "Induction of autophagy in human HeLa cells assessed as effect on ratio of SQSTM1/p62 to actin at 20 uM after 2 hrs by immunoblot method relative to control", "type": "functional", "in_short": "as §1"}, "HeLa [12]": {"tested_on": "HeLa", "experiment": "Induction of autophagy in human HeLa cells assessed as increase in punctate LC3 accumulation at 10 uM after 2 hrs by immunofluorescence method", "type": "functional, cell-based", "in_short": "as §4"}, "HeLa [13]": {"tested_on": "HeLa", "experiment": "Induction of autophagy in human HeLa cells assessed as accumulation of membrane vacuoles at 10 uM at 2 hrs by transmission electron microscopic method", "type": "functional, cell-based", "in_short": "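HeLa cells treated with 10 μM for 2 h, then washed in PBS, trypsinized and pelleted. Pellets fixed in 4% paraformaldehyde at 4 °C overnight and postfixed in 1% OsO4 in cacodylate buffer for 1 h at RT. They were then dehydrated in ethanol, rinsed in propylene oxide and embedded in Spurr resin. Thin sections examined by TEM.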"}, "HeLa [14]": {"tested_on": "HeLa", "experiment": "Induction of autophagy in human HeLa cells assessed as effect on ratio of SQSTM1/p62 to actin at 10 uM after 2 hrs by immunoblot method relative to control", "type": "functional", "in_short": "as §1"}, "HeLa [15]": {"tested_on": "HeLa", "experiment": "Induction of autophagy in human HeLa cells assessed as effect on ratio of SQSTM1/p62 to actin at 1 uM after 2 hrs in presence of chloroquine by immunoblot method relative to control", "type": "functional", "in_short": "as §1"}, "HeLa [16]": {"tested_on": "HeLa", "experiment": "Induction of autophagy in human HeLa cells assessed as effect on ratio of LC3-2 to actin at 10 uM after 2 hrs in presence of chloroquine by immunoblot method relative to control", "type": "functional", "in_short": "as §3"}, "HeLa [17]": {"tested_on": "HeLa", "experiment": "Induction of autophagy in human HeLa cells assessed as effect on ratio of LC3-2 to actin at 1 uM after 2 hrs in presence of chloroquine by immunoblot method relative to control", "type": "functional", "in_short": "as §3"}}, "note": "Calls of active or inactive are those of the source. The calls are words filed in the database; no cut-off is given here."}
{"molecule": "CCN(CC)CCCC(C)Nc1ccnc2cc(Cl)ccc12", "note": "(stereo not given) [CHLOROQUINE]", "values": [{"measurement": "fold change (FC)", "setting": "HeLa [1]", "value": 1.8}]}
{"molecule": "COC(=O)C1=CC(OC)=C(Cl)C(=O)C12OC(=O)c1c(O)cc(C)cc1O2", "note": "(stereo not given)", "values": [{"measurement": "inhibition", "setting": "HeLa [2]", "value": "inactive"}, {"measurement": "inhibition", "setting": "MCF7", "value": "inactive"}]}
{"molecule": "C=C(C(=O)O)[C@@H](CCCCCCCC)C(=O)O", "values": [{"measurement": "inhibition", "setting": "HeLa [2]", "value": "inactive"}, {"measurement": "inhibition", "setting": "MCF7", "value": "inactive"}]}
{"molecule": "CCCCCCCC1=COC(=O)[C@]12C[C@]1(C(=O)OC)C=C(OC)[C@@]2(Cl)C(=O)[C@]12OC(=O)c1c(O)cc(C)cc1O2", "values": [{"measurement": "fold change (FC)", "setting": "HeLa [3]", "value": 2.19}, {"measurement": "fold change (FC)", "setting": "HeLa [4]", "value": 2.76}, {"measurement": "fold change (FC)", "setting": "HeLa [5]", "value": 1.03}, {"measurement": "fold change (FC)", "setting": "HeLa [6]", "value": 10.86}, {"measurement": "fold change (FC)", "setting": "HeLa [7]", "value": 2.9}, {"measurement": "Activity", "setting": "HeLa [8]", "value": "Active"}, {"measurement": "fold change (FC)", "setting": "HeLa [9]", "value": 0.79}, {"measurement": "fold change (FC)", "setting": "HeLa [10]", "value": 1.94}, {"measurement": "fold change (FC)", "setting": "HeLa [11]", "value": 2.84}, {"measurement": "Activity", "setting": "HeLa [12]", "value": "Active"}, {"measurement": "Activity", "setting": "HeLa [13]", "value": "Active"}, {"measurement": "fold change (FC)", "setting": "HeLa [14]", "value": 3.61}, {"measurement": "fold change (FC)", "setting": "HeLa [15]", "value": 2.84}, {"measurement": "fold change (FC)", "setting": "HeLa [16]", "value": 12.53}, {"measurement": "fold change (FC)", "setting": "HeLa [17]", "value": 10.98}]}
